Hep lipid drop: inhibitors of hepatocyte lipid droplet formation, primary screen, imaging, high-throughput imaging, BODIPY stain | AML12 mouse hepatocytes, oleate lipid droplets | inhibition, % at 6.5 µM | actives 0.4% (n = 240,000) | AID 1656, 2009;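 active = lipid droplet intensity inhibited by at least 50%, with more than 500 cells counted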
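Test system: AML12 mouse liver cells; schedule: overnight exposure; technique: high-content imaging of BODIPY-stained droplets and DAPI nuclei; read-out: % inhibition of corrected integrated BODIPY droplet signal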
Thrombin inh: human alpha-thrombin inhibitors, primary screen, counter-screen for coagulation protease inhibitor project, biochemical, 1536-well, fluorogenic AMC substrate | Prothrombin (Homo sapiens), P00734 | Boc-VPR-AMC fluorogenic substrate cleavage | inhibition, % at 5 µM | actives 0.26% (n = 220,000);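 active = inhibition at or above 40%; inactive = inhibition below 40%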;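 also: 0% = enzyme with no compound and 100% = wells without enzyme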
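System: human alpha-thrombin protein; Compound dosing: one concentration per compound, 5 µM, with 0.2% DMSO; Timing: reaction at room temperature; Technique: AMC fluorescence, 355/460 nm; Controls: enzyme without compound as high, wells lacking enzyme as low.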
FXIa inh: human FXIa protease inhibitors, primary screen, biochemical, 1536-well; actives 0.14% (n = 220,000); Coagulation factor XI (Homo sapiens), P03951; purified FXIa, Boc-Glu-Ala-Arg-AMC fluorogenic substrate; inhibition, % at 5 µM;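 active = inhibition of at least 40%; inactive = inhibition below 40%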;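 also: fluorescence of freed AMC excited at 355 nm; 0% = enzyme without compound and 100% = no enzyme blank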
FXIIa inh: human FXIIa protease inhibitors, primary screen, biochemical, 1536-well; Coagulation factor XII (Homo sapiens), P00748; purified FXIIa, Boc-QGR-AMC fluorogenic substrate, 2 h; inhibition, % at 5 µM; actives 0.3% (n = 220,000); AID 800, 2007; in the data active = inhibition above about 40%;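 also: 0% = enzyme with no compound and 100% = blank without enzyme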
hK5 inh: human KLK5 protease inhibitors, primary screen, biochemical, 1536-well; Kallikrein-5 (Homo sapiens), Q9Y337; recombinant hK5, fluorogenic AMC substrate cleavage; inhibition, % at 5 µM; actives 0.59% (n = 210,000);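 active = inhibition of 40% or more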;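 also: 0% = enzyme controls without compound and 100% = no-enzyme blanks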
Target sequence (Q9Y337 67-293 limits assumed): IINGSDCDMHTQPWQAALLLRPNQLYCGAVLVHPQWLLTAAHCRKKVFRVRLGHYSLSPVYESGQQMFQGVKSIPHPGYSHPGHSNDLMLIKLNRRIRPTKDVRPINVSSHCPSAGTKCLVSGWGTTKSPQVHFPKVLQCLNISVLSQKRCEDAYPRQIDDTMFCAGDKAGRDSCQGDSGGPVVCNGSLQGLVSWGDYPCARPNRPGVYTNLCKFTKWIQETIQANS
Calb biofilm kill: clotrimazole potentiators killing C. albicans biofilm, primary screen, 4-compound mixtures; C. albicans biofilm persisters + clotrimazole, fluorescence viability; primary screen in compound mixtures of four per well; actives 0.02% (n = 120,000); inhibition, % at 7.6 µM;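 active = inhibition above 30.3% in the primary screen of four-compound pools, then above 30% when the compound was retested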;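 also: compounds exposed to preformed 24 h biofilms for 48 h; 0% = untreated biofilm control and 100% = clotrimazole plus chlorhexidine kill blank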
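System: C. albicans CAF4-2 wild-type biofilms; Medium: RPMI/MOPS medium, pH 7.0; Reagent: Clotrimazole, 50 µg/mL; Times: biofilm formation 24 h, compound exposure 48 h, 37 °C; Detection: 2-h Alamar Blue fluorescence, 535/590 nm excitation/emission; Evaluation: percent inhibition of biofilm viability.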
* = called active by the depositor; x = no result given. Only some compounds are listed: those with a hit (about 1.1% of all), similar ones and a draw of the others.

SMILES	Hep lipid drop	Thrombin inh	FXIa inh	FXIIa inh	hK5 inh	Calb biofilm kill
Cc1nn(-c2ccccc2)c(Cl)c1/C=N/NC(=O)c1cccnc1	8.7	-2.2	4.9	-0.1	-10.0	18.0
COc1nc(NCCN2CCOCC2)nc(Nc2ccccc2)n1	-1.4	13.5	3.9	22.2	68.7*	x
CCN(CC(=O)N1CCOCC1)S(=O)(=O)c1cc(Cl)ccc1Cl	0.0	x	x	x	x	x
Cc1cccc(NC(=O)Nc2ccc3c(c2)N(C)C(=O)CS3)n1	x	30.9	-1.5	7.9	58.5*	x
Cc1ccc2cc(CNC(C)(C)C)c(=O)[nH]c2c1	15.8	3.4	3.7	-3.4	1.4	x
COc1ccc(NC(=O)c2cccc(S(=O)(=O)Nc3ccc(Br)cc3)c2)cn1	-3.2	28.1	21.6	15.6	40.1*	11.3
Cc1ccc(S(=O)(=O)NCC(=O)N(CC(=O)NCC2CCCO2)Cc2ccc(Cl)cc2)cc1 (stereo not drawn)	-1.1	x	x	x	x	x
CC(=O)N1CCN(Cc2nc3cc(NC(=O)c4ccc(F)cc4)ccc3n2C)CC1	10.3	-8.6	-5.8	-0.8	-3.4	-11.8
CCCCCc1nnc(NC(=O)OCCC)s1	2.4	-6.4	-11.8	-0.3	-6.0	x
CCN(CC)S(=O)(=O)c1ccc(Cl)c(C(=O)Oc2cccnc2)c1	x	-9.3	-6.3	5.5	-21.4	x
O=C(CCC(=O)OCc1ccc(C(=O)Oc2ccc(Cl)cc2)cc1)Nc1ccccc1	-3.7	12.5	1.2	35.4	52.2*	18.2
CCN(CC)S(=O)(=O)c1ccc(Cl)c(C(=O)Oc2cccc(-c3cnc4ccccc4n3)c2)c1	11.3	7.6	3.4	12.6	55.6*	x
CC(C)N1CCC(=NNC(=O)c2cccs2)CC1	0.2	x	x	x	x	x
COc1cc(NC(=O)c2ccco2)c(OC)cc1NC(=O)CCC(=O)Nc1cc(C)ccc1C	x	5.0	3.9	17.9	-61.2	x
COc1ccc(C(C)C)cc1S(=O)(=O)Nc1ccncc1	-130.4	45.8*	25.6	22.6	26.3	13.4
Cc1ccc(CSc2cc(C)[nH]c(=O)n2)cc1	20.2	x	x	x	x	x
O=C(Nc1ccc(SC(F)F)cc1)c1ccccc1F	1.5	35.2	39.3	23.8	42.7*	13.4
Cc1ccccc1C(=O)NC1CCSC1=O (stereo not drawn)	-3.2	11.2	50.1*	23.2	16.8	15.1
COC(=O)c1nc(NC(=O)C(C)(C)C)n[nH]1	4.8	55.7*	-25.9	11.0	2.4	x
CC(=O)c1ccc(N2Cc3ccccc3C3(CCOCC3)C2=N)cc1	-0.9	-5.4	-6.3	-0.9	3.7	15.4
Nc1cccc2c1C(=O)N(CCOc1ccccc1F)C2=O	2.5	x	x	x	x	x
CCCC(C)C(=O)Nc1ccc(F)c(Cl)c1 (stereo not drawn)	-0.5	62.3*	27.1	37.6	18.8	8.2
C=CCOc1ccc(/C(O)=C2\C(=O)C(=O)N(CCCOC)C2c2ccncc2)cc1 (stereo not drawn)	-2.8	41.3*	13.1	21.7	31.4	x
Cc1ccc(-c2nc(NCc3ccco3)n(C(=O)c3ccco3)n2)cc1	-1.5	22.3	-3.9	3.9	x	11.5
COc1cccc2cc(C(=O)N3CCC(C)CC3)c(=O)oc12	x	0.2	4.6	14.0	-4.5	x
SMILES	Hep lipid drop	Thrombin inh	FXIa inh	FXIIa inh	hK5 inh	Calb biofilm kill
Cc1onc(-c2ccccc2)c1C(=O)N(Cc1ccco1)Cc1cccs1	-25.8	13.9	40.0*	20.5	31.2	5.2
Nc1nnc(SCCCC(=O)c2ccccc2)s1	-2.3	45.7*	-10.9	-2.0	16.9	4.6
c1ccc(-n2nnnc2Cc2nnnn2-c2ccccc2)cc1	3.3	1.8	25.1	29.8	72.6*	9.7
Cc1ccc(NC(=O)CCc2c[nH]c3ccccc23)nc1	-30.4	x	x	x	x	x
COc1cccc2cc(C(=O)N3CCN(C45CC6CC(CC(C6)C4)C5)CC3)c(=O)oc12	-5.4	18.8	12.2	17.5	64.7*	x
CCN(C(=O)Cc1cccs1)c1nnc(-c2cccnc2)s1	-3.3	14.1	-5.1	6.3	43.8*	x
CCOC(=O)C1=C(C)OC(N)=C(C#N)C1c1cc(OC)c2c(c1)OCO2 (stereo not drawn)	x	-7.2	-5.0	-0.2	-12.5	x
COc1ccc(-c2ccc(-c3noc(-c4cccc(OC)c4)n3)c(OC)n2)cc1	x	-1.2	-6.3	-10.1	59.8*	x
COc1cc(OC)c(C2C(C(=O)O)c3ccccc3C(=O)N2C)cc1OC (stereo not drawn)	x	2.3	5.4	13.4	-4.7	x
Cc1ccc(NC(=O)Cc2ncc(C(F)(F)F)cc2Cl)cc1Cl	x	0.8	-2.3	8.5	57.4*	x
N#Cc1c[nH]n2c(=O)c3c(nc12)CCCC3	x	1.3	-1.4	-0.9	69.5*	x
O=C1c2ccccc2C(=O)N1OS(=O)(=O)c1ccc(F)cc1	0.2	x	x	x	x	x
CCN(c1ccccc1)S(=O)(=O)c1ccc(C(=O)Nc2nnc(COC)o2)cc1	x	22.7	11.4	55.1*	13.5	x
Oc1cccc(NC(=S)N=Nc2c(O)[nH]c3ccccc23)c1	1.2	15.7	21.3	24.0	78.4*	11.4
Cc1ccc(NC(=O)C2CCN(S(C)(=O)=O)CC2)cc1	x	9.2	13.2	25.8	49.0*	x
O=C(N/N=C\c1cccc([N+](=O)[O-])c1O)C1COc2ccccc2O1 (stereo not drawn)	20.4	15.6	5.3	0.5	54.9*	0.9
Cc1onc(-c2ccc(Cl)cc2Cl)c1-c1csc(N/N=C/c2ccccc2Cl)n1	-4.7	0.8	-3.4	7.6	4.3	13.3
COc1ccc(-c2nn3cnnc3s2)cc1OC	x	44.6*	12.1	18.2	129.5*	x
COc1ccc(C)cc1S(=O)(=O)Nc1ccncc1	4.2	-4.6	-3.1	1.4	-1.3	9.7
Cc1nn(C(C)C(=O)NCC2CCCO2)c(=O)c2cc3occc3n12 (stereo not drawn)	0.4	10.7	6.8	2.6	43.5*	x
N#Cc1c[nH]n2c(=O)c3c(nc12)CCC3	5.1	-3.7	-4.3	1.5	-4.8	0.7
CCn1c(SCC(=O)NCc2cccs2)nnc1-c1cccs1	-2.0	-5.2	-1.8	-5.9	8.0	x
CC(C)(C)c1ccc(OCc2nc(-c3ccccn3)no2)c(Br)c1	12.5	18.5	14.9	32.2	43.7*	x
COc1cccc(NC(=O)NCCC2=CCCCC2)c1	-1.4	3.8	2.3	8.2	-0.2	15.8
Cc1ccc2c(CN3CCN(Cc4ccc5c(c4)OCO5)CC3)cc(=O)oc2c1C	-11.3	1.1	45.7*	37.1	-4.8	x
CCOc1ccc(NC(=O)c2ccc3c(c2)CCN3S(C)(=O)=O)cc1	-3.1	x	x	x	x	x

Bioassay records: PubChem, several laboratories
